Screening results as filed in PubChem BioAssay.
Shown are actives, neighbours in structure and some others; about 1.9% of the full set was active somewhere.
MBD2 inh: inhibitors of MBD2 binding to methylated DNA, primary screen, biochemical, TR-FRET, DNA-binding domain, human; MBD2 binding to methylated oligonucleotide; inhibition, % at 4.4 µM; hit rate 0.31% among 370,000; AID 686964, 2013; in the data active = inhibition above about 13%
Rin1-Abl PPI inh: inhibitors of Rin1-Abl protein binding, primary screen, biochemical, TR-FRET; inhibition, % at 7.35 µM; hit rate 0.4% among 360,000; AID 588664, 2011; in the data active = inhibition above about 5%, passing the limit was not always enough
UHRF1 MBD2 ctr: UHRF1 methylated DNA binding inhibitors, primary screen, counter-screen for MBD2 inhibitor project, biochemical, TR-FRET, human UHRF1, single concentration; UHRF1 binding to methylated oligo; inhibition, % at 4.4 µM; hit rate 0.75% among 370,000; in the data active = inhibition above about 21%;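 note: UHRF1 SRA domain binding a hemimethylated CpG hairpin DNA probe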
TDP2 inh: human TDP2 enzyme inhibitors, primary screen, biochemical, epi absorbance, recombinant enzyme; AID 720702, 2013; Tyrosyl-DNA phosphodiesterase 2 (Homo sapiens), O95551; hit rate 0.34% among 370,000; inhibition, % at 12.8 µM; T5PNP hydrolysis, p-nitrophenol absorbance 415 nm;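 active = inhibition above the mean of all tested compounds plus 3 SD, set per campaign, cut at about 25% in these data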
Target sequence (O95551 whole entry, looked up): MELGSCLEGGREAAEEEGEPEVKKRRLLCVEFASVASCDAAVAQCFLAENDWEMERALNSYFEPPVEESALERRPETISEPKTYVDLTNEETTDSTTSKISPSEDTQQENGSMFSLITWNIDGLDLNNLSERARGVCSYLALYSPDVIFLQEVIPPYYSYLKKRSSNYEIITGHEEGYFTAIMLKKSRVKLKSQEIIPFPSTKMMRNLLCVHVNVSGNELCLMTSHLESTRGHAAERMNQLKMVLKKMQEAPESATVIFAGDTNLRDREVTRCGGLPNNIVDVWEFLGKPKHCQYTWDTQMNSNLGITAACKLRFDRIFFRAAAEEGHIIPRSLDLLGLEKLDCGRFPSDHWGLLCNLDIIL
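Test system: human TDP2 enzyme; Input: 120 nM TDP2 per well; Buffer or medium: Mg2+-containing Tris-HCl buffer, pH 7.5; Reagent: 5 mM T5PNP; Dosing: 12.8 µM single point, 1% DMSO; Incubation: reaction 2 h, 37 °C; Detection: p-Nitrophenol epi absorbance; Read-out: % inhibition relative to enzyme-containing and enzyme-free wells; Replicates: single well per compound.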
LEDGF integ inh: blockers of LEDGF/p75-dependent integrase strand transfer – biochemical, TR-FRET, high throughput, primary screen; TR-FRET IN-LEDGF/p75 DNA integration, Eu/Cy5; hit rate 0.64% among 370,000; inhibition, % at 3.7 µM; AID 743269, 2014; HIV-1 integrase (with human LEDGF/p75);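 active = inhibition above the screen-wide mean plus 3 SD, cut at about 13% in these data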;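 note: signal is the Cy5 over europium emission ratio at 671 and 618 nm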
TDP2 inh conf: human TDP2 enzyme inhibitors, retest, confirmation, biochemical, epi absorbance, recombinant enzyme; shares compounds with TDP2 inh; hit rate 22% among 1,100; AID 743263, 2014; inhibition, % at 12.8 µM; absorbance read-out; in the data active = inhibition above about 25%
Numbers stand for hits; 0 = inactive; - = no result shown.

SMILES	MBD2 inh	Rin1-Abl PPI inh	UHRF1 MBD2 ctr	TDP2 inh	LEDGF integ inh	TDP2 inh conf
Cc1cc(F)ccc1NC(=O)C1CCN(C(=O)Nc2ccccc2)CC1	-	0	-	-	-	-
Cc1ccc(S(=O)(=O)/N=C2/NC(=O)/C(=C/c3ccccc3)S2)cc1	0	0	0	29	0	0
COc1ccc(C)cc1NC(=O)CCNC(=O)c1ccco1	0	0	0	26.0	0	0
CCC(Sc1nc2cc(OC)c(OC)cc2c(=O)n1Cc1ccco1)C(=O)NCCOC (configuration not stated)	0	0	0	0	0	-
COC(=O)[C@]12C[C@H](CC(=O)N3CCC(c4ccccc4)CC3)C(=O)N(Cc3ccccc3)C1=C[C@H](COCc1ccccc1)O[C@@H]2C	0	-	0	0	0	-
Cc1ccccc1-c1ccc2c(c1)O[C@H](CN(C)C(=O)C1CC1)[C@@H](C)CN([C@@H](C)CO)S2(=O)=O	0	0	0	0	0	-
COc1cccc(-c2cnc3c(NC=O)cc(-c4ccccc4)cn23)c1	0	0	0	0	0	-
C=CCNCc1ccc(OC)cc1OC	0	-	0	0	0	-
CCCCN(C(C)=O)C1CC(=O)N(c2ccc(OCCC)cc2)C1=O (configuration not stated)	0	0	0	29.1	0	0
Cc1cc(C)cc(NC(=S)Nc2cccc3cnccc23)c1	0	0	0	0	0	-
O=C(N/N=C/C=C\c1ccco1)c1ccccn1	0	0	0	0	0	-
O=c1cc(-c2ccc(Cl)cc2)[nH][nH]1	0	0	0	74	0	0
CC(=O)Nc1ccc(C2=NN(C)C(=NCc3ccccc3)SC2)cc1	0	0	0	29	0	0
C=CCN1C(=O)[C@@H](CC(=O)NCc2ccc(OC)c(OC)c2)[C@]2(C(=O)OC)CCCCC=C12	0	-	0	0	0	-
COc1ccc(Cn2cc(COC(=O)N3CCCC3)nn2)cc1	0	-	0	0	0	-
C=CCNc1nc(C(=O)OCC(=O)c2ccc(Cl)cc2)cs1	0	0	0	25	0	0
O=C(Nc1ccc(C(F)(F)F)cc1)OC1CCC12CCCCC2 (configuration not stated)	0	-	0	0	0	-
CCOC(=O)c1cc(-c2ccccc2)sc1NC(=O)CN1C(=O)NC(CC)(c2ccccc2)C1=O (configuration not stated)	0	0	0	0	0	-
O=C(CCC1CCCCC1)NCc1ccc(F)cc1	0	0	0	0	0	-
Cc1ccc(-n2nc3c(=O)n(CCCC(=O)NCc4ccc(C)o4)nc(C)c3c2C)cc1	0	0	0	25	0	0
O=C1C(Cl)=C(NCCN2CCOCC2)C(=O)c2ccccc21	0	0	0	31	0	0
COc1ccccc1-n1ccnc(SCC(=O)NCc2ccccc2Cl)c1=O	0	0	0	29	0	0
COC(=O)[C@]12C[C@H](CC(=O)N3CCOCC3)C(=O)N(Cc3ccc4c(c3)OCO4)C1=C[C@H](C(C)C)O[C@@H]2C1CC1	0	-	0	0	0	-
CCOC(=O)Cc1nn(CC)c(=O)c2ccccc12	0	0	0	0	0	-
Cc1cc(NC(=O)CSc2nccn2C)n(-c2ccccc2)n1	0	0	0	26	0	0
COC(=O)[C@]12C[C@H](CC(=O)NCc3ccccc3)C(=O)N(Cc3ccco3)C1=C[C@H](COCc1ccccc1)O[C@@H]2C	0	-	0	0	0	-
O=C(Nc1ccccc1)c1ccc(COc2ccccc2)cc1	0	0	0	0	0	-
NC(=NCc1ccccc1)NC(=O)OCc1ccccc1	0	-	0	0	0	-
Cc1ccc(C)c(NC(=O)c2cnccn2)c1	0	0	0	28.6	0	0
